The nature of series [1]: folding enthalpy; higher = less favourable; fluorescence melt of hairpins on a sequencing array, two-state fit. As to conditions: sodium 0.088 M. The method in brief:
(§1)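 In 50 mM Na-HEPES pH 8.0 containing 25 mM NaCl, hairpins from the library on a sequenced MiSeq flow cell were imaged for Cy3 fluorescence at 2.5 °C steps up to 60 °C, with Cy3 and quencher oligos annealed. After normalisation to pre-quench Cy3 and to control constructs, two-state fits with bootstrapping gave melting temperature and folding enthalpy. Four replicates were combined by inverse-variance weighting, and fitted temperatures were shifted up by 9.35 °C to match UV melts.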

Series [2] can be described thus: melting temperature; fluorescence melt of hairpins on a sequencing array, two-state fit, raised by 9.35 °C to match UV melts. As to conditions: sodium 0.088 M. In short, it runs like this:
as §1

Regarding GATCCGCCTTCGGATC ((((((....)))))), the folding enthalpy in series [1] was -44.3 kcal/mol. Besides, the Tm in series [2] came out at 55.9 °C.
As to GATCCGCGAAAGCGCATC (((.(((....))).))), the folding enthalpy in series [1] is -14.1 kcal/mol. For the same sequence, the Tm in series [2] was determined as 36.5 °C.
For the sequence GATCCGCGCCGGATC ((((((...)))))), the folding enthalpy in series [1] was -33.9 kcal/mol. Moreover, the Tm in series [2] was 60 °C.
The matching figures for GATCCGCGTCGGATC ((((((...)))))): -35.6 kcal/mol and 57.3 °C.
Take GATCCGCTACGGATC ((((((...)))))): the folding enthalpy in series [1] was -31.7 kcal/mol. For the same sequence, in series [2], the Tm was found to be 57.2 °C.
For GATCCGCTCCGGATC ((((((...)))))), in series [1], the folding enthalpy was -37.5 kcal/mol. The Tm in series [2] was 59.2 °C.
The matching figures for GATCCGCTGTCGGATC ((((((....)))))): -42.1 kcal/mol and 57.8 °C.
Regarding GATCCGGACGCGGATC ((((((....)))))), the folding enthalpy in series [1] was -38 kcal/mol. In addition, in series [2], the Tm came to 59.5 °C.
For GATCCGGATACGGATC ((((((....)))))) the same measures were -38.8 kcal/mol and 67.9 °C.
The matching figures for GATCCGGATCGGATC ((((((...)))))): -35.4 kcal/mol and 55.6 °C.
The matching figures for GATCCGGGAAACCGAATC (((.(((....))).))): -24.5 kcal/mol and 38.2 °C.
With GATCCGGTCTCGGATC ((((((....)))))), the folding enthalpy in series [1] is -26.6 kcal/mol. In series [2], the Tm turned out to be 58.6 °C.
On to GATCCGTACGCGGATC ((((((....)))))), for which the folding enthalpy in series [1] is -39.5 kcal/mol. In addition, the Tm in series [2] stood at 63.5 °C.
For GATCCGTCACCGGATC ((((((....)))))) the same measures were -41.6 kcal/mol and 57.2 °C.
Regarding GATCCGTCGGCGGATC ((((((....)))))), in series [1], the folding enthalpy was -39.3 kcal/mol. For the same sequence, the Tm in series [2] is 59 °C.
For GATCCGTGACCGGATC ((((((....)))))) the same measures were -44.1 kcal/mol and 56 °C.
Turning to GATCCGTGCTCGGATC ((((((....)))))), the folding enthalpy in series [1] was -43.9 kcal/mol. Besides, the Tm in series [2] stood at 59.7 °C.
The matching figures for GATCCGTGGTCGGATC ((((((....)))))): -38.8 kcal/mol and 58.7 °C.
The matching figures for GATCCGTGTCGGATC ((((((...)))))): -34.4 kcal/mol and 60.5 °C.
As to GATCCGTTATCGGATC ((((((....)))))), the folding enthalpy in series [1] is -36 kcal/mol. Also, the Tm in series [2] turned out to be 59.2 °C.
Take GATCCGTTGGCGGATC ((((((....)))))): the folding enthalpy in series [1] was -36.5 kcal/mol. Besides, the Tm in series [2] turned out to be 59.6 °C.
For GATCCGTTGTCGGATC ((((((....)))))), the folding enthalpy in series [1] is -44.4 kcal/mol. In addition, the Tm in series [2] came to 59.4 °C.
For GATCCGTTTACGGATC ((((((....)))))) the same measures were -39.3 kcal/mol and 68.1 °C.
The matching figures for GATCCGTTTCGGATC ((((((...)))))): -38 kcal/mol and 63 °C.
Take GATCCTAAACAGGATC ((((((....)))))): in series [1], the folding enthalpy is -31.5 kcal/mol. Besides, the Tm in series [2] stood at 49 °C.
As to GATCCTAACAAGGATC ((((((....)))))), the folding enthalpy in series [1] was -32.6 kcal/mol. Further, the Tm in series [2] was 51.5 °C.
GATCCTAACAGGATC ((((((...)))))): the folding enthalpy in series [1] is -40.5 kcal/mol. In addition, the Tm in series [2] came out at 55.3 °C.
Take GATCCTAACCAGGATC ((((((....)))))): the folding enthalpy in series [1] is -32.3 kcal/mol. The Tm in series [2] worked out at 52 °C.
The matching figures for GATCCTAACTAGGATC ((((((....)))))): -36.2 kcal/mol and 53.3 °C.
For GATCCTAATTAGGATC ((((((....)))))) the same measures were -45.2 kcal/mol and 52 °C.
Turning to GATCCTACCTAGGATC ((((((....)))))), in series [1], the folding enthalpy is -31.6 kcal/mol. Moreover, in series [2], the Tm came out at 53 °C.
For GATCCTACGTAGGATC ((((((....)))))) the same measures were -40.6 kcal/mol and 53.3 °C.
For GATCCTACTAGGATC ((((((...)))))) the same measures were -36.2 kcal/mol and 53.6 °C.
GATCCTAGAGAGGATC ((((((....)))))): in series [1], the folding enthalpy was -35.4 kcal/mol. In addition, the Tm in series [2] was found to be 48 °C.
For GATCCTAGCAGGATC ((((((...)))))) the same measures were -37 kcal/mol and 55.9 °C.
The matching figures for GATCCTAGCCAGGATC ((((((....)))))): -40.2 kcal/mol and 52.1 °C.
For GATCCTAGGAAGGATC ((((((....)))))) the same measures were -32.8 kcal/mol and 50.1 °C.
GATCCTAGGCAGGATC ((((((....)))))): in series [1], the folding enthalpy was -35.4 kcal/mol. Moreover, the Tm in series [2] was 53.3 °C.

(Values after the array DNA melting data of Ke et al. (doi:10.1101/2024.01.08.574731).)
